# Columns and labels:
# Plasmodium falciparum [1] = assay: Antiplasmodial activity against drug-resistant Plasmodium falciparum TM90C6B; type: functional, organism-based
# Outline: (§1)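 In vitro asexual P. falciparum growth inhibition, reported as IC50. The strains were chloroquine-sensitive 3D7; Dd2, resistant to CQ, SDX, PYR, MQ and CYC; TM90C6B, resistant to CQ, PYR and ATO; and 3D7r_MMV848, resistant to MMV692848. A standard antimalarial served as control for each resistant strain. Values are mean ± standard deviation of two independent experiments run in triplicate.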
# [2] = Cytotoxicity against human HepG2 cells; type: toxicity, cell-based
# Plasmodium falciparum [3] = assay: Antiplasmodial activity against drug-resistant Plasmodium falciparum 3D7r_MMV848; type: functional, organism-based; outline: as §1
# Plasmodium falciparum [4] = assay: Antiplasmodial activity against drug-resistant Plasmodium falciparum Dd2; type: functional, organism-based; outline: as §1
# Plasmodium falciparum [5] = assay: Antiplasmodial activity against Plasmodium falciparum 3D7; type: functional, organism-based; outline: as §1
# [6] = Selectivity index, ratio of IC50 for human HepG2 cells to IC50 for Plasmodium falciparum 3D7; type: toxicity; conditions: HepG2 cells versus Plasmodium falciparum 3D7, read-out: Ratio IC50
# Plasmodium falciparum [7] = assay: Resistance index, ratio of IC50 for drug-resistant Plasmodium falciparum Dd2 to IC50 for Plasmodium falciparum 3D7; type: functional
# Outline: (§2)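 Resistance index computed as IC50 against the resistant strain divided by IC50 against 3D7. IC50 values are mean ± standard deviation of two independent experiments in triplicate. Resistant strains: Dd2 (CQ, SDX, PYR, MQ, CYC), TM90C6B (CQ, PYR, ATO) and 3D7r_MMV848 (MMV692848).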
# Plasmodium falciparum [8] = assay: Resistance index, ratio of IC50 for drug-resistant Plasmodium falciparum TM90C6B to IC50 for Plasmodium falciparum 3D7; type: functional; outline: as §2
# Plasmodium falciparum [9] = assay: Resistance index, ratio of IC50 for drug-resistant Plasmodium falciparum 3D7r_MMV848 to IC50 for Plasmodium falciparum 3D7; type: functional; outline: as §2
SMILES,IC50 (Plasmodium falciparum [1]) [µM],IC50 [2] [µM],IC50 (Plasmodium falciparum [3]) [µM],IC50 (Plasmodium falciparum [4]) [µM],IC50 (Plasmodium falciparum [5]) [µM],selectivity ratio [6],Ratio IC50 (Plasmodium falciparum [7]),Ratio IC50 (Plasmodium falciparum [8]),Ratio IC50 (Plasmodium falciparum [9])
CC1=C(C)[C@H]2[C@H](Cc3ccc(O)cc3)NC(=O)[C@]23OC(=O)C/C=C(/C)C(=O)[C@@H](C)C/C=C/[C@H]3[C@@H]1O,6,> 100,4,7,4.4,> 23,1.6,1.4,0.9
CCc1nc(N)nc(N)c1-c1ccc(Cl)cc1 [PYRIMETHAMINE],,,,> 10,,,>166,,
CC(C)c1c(C(=O)Nc2ccccc2)c(-c2ccccc2)c(-c2ccc(F)cc2)n1CC[C@@H](O)C[C@@H](O)CC(=O)O [ATORVASTATIN],> 1,,,,,,,>1428,

# Reference: ChEMBL document CHEMBL5584332, “Structure and Biosynthesis of Perochalasins A-C, Open-Chain Merocytochalasans Produced by the Marine-Derived Fungus Peroneutypa sp. M16” (J Nat Prod, 2024)
